Measurements from ChEMBL document CHEMBL3352094, “Trehalose- and glucose-derived glycoamphiphiles: small-molecule and nanoparticle Toll-like receptor 4 (TLR4) modulators” (J Med Chem, 2014).
Active and inactive are the calls of the source. The rule behind the calls is not given here.

Key:
Toll-like receptor 4 [1] = molecular target: T1, Toll-like receptor 4 (Homo sapiens, UniProt O00206); test: Antagonist activity at human TLR4 expressed in HEK293 cells co-transfected with human MD-2/CD14 assessed as inhibition of LPS-stimulated receptor signal after 2 to 4 hrs by dual luciferase reporter gene assay; type: cell-based
T1 sequence (O00206 whole entry): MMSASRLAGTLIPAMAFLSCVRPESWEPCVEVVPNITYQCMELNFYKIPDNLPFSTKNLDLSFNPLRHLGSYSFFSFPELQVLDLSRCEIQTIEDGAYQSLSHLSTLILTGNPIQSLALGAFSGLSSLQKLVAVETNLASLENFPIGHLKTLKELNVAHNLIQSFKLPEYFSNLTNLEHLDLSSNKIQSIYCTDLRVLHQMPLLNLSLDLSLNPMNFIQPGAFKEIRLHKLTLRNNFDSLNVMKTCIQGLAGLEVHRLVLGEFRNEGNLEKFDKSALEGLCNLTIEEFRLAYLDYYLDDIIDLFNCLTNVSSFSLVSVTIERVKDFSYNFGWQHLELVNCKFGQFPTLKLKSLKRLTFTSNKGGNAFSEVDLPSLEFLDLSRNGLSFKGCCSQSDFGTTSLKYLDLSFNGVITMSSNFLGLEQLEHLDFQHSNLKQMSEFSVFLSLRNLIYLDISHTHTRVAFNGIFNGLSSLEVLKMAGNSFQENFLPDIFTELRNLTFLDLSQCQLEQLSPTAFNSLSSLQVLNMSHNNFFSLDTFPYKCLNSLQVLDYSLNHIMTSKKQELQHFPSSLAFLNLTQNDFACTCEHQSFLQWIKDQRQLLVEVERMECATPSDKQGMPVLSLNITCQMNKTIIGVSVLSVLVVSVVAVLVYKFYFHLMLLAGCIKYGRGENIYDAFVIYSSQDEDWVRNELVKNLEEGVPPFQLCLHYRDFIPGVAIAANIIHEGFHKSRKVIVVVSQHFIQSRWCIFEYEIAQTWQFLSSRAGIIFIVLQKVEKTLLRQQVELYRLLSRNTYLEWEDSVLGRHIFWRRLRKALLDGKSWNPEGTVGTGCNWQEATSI
Method in brief: (§1)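 Cells were treated with increasing compound concentrations, with or without LPS stimulation (5 nM). Signal is dual-luciferase, normalized, and representative of three independent experiments.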

[2] = Amphiphilicity of the compound assessed as critical micelle concentration by spectrofluorophotometry; type: physicochemical
Method in brief: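 The CMC in aqueous solution was determined from the polarity-dependent change in the fluorescence spectrum of pyrene as it partitions into micelles formed by the compound.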

[3] = molecular target: T2, Toll-like receptor 4 (Mus musculus) (UniProt Q9QUK6); test: Activation of mouse TLR4 in mouse BMDM cells by ELISA; type: cell-based
T2 sequence (whole entry): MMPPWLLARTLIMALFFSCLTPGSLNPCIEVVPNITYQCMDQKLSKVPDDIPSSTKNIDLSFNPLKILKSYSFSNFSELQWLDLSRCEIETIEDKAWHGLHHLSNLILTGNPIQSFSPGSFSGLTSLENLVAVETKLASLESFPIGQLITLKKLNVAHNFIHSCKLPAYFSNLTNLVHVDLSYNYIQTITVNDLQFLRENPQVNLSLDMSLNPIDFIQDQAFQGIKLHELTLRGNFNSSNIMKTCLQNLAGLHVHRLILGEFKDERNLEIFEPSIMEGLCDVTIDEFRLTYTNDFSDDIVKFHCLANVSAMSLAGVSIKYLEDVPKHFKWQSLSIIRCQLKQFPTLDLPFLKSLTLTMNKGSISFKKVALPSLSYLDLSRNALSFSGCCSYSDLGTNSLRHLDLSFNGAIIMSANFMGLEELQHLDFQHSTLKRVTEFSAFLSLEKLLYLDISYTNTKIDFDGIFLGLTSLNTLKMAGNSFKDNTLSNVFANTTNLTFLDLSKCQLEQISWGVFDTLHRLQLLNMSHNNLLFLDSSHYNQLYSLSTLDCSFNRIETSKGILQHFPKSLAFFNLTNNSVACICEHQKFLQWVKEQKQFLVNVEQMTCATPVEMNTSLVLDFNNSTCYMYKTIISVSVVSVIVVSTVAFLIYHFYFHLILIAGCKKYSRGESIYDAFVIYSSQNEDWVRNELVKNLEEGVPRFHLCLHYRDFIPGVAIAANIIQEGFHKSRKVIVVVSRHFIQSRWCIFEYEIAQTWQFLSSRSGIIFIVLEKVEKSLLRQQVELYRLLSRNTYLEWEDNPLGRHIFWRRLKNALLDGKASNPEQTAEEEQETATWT

Toll-like receptor 4 [4] = molecular target: T1, Toll-like receptor 4; test: Agonist activity at human TLR4 expressed in HEK293 cells co-transfected with human MD-2/CD14 assessed as receptor signal after 2 to 4 hrs by dual luciferase reporter gene assay; type: cell-based; method in brief: as §1
Toll-like receptor 4 [5] = molecular target: T1, Toll-like receptor 4; test: Agonist activity at TLR4 (unknown origin) expressed in HEK293 Blue cells measured after 2 to 4 hrs by spectrophotometry; type: cell-based
Method in brief: (§2)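 HEK-Blue cells stably transfected with TLR4, MD-2 and CD14 carry a secreted alkaline phosphatase reporter under an NF-κB/AP-1-inducible promoter. TLR4 activation by endotoxin was monitored through secreted alkaline phosphatase.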

HEK293 = test: Cytotoxicity against HEK-Blue cells after 3 hrs by MTT assay; type: cell-based; conditions: human, hek293, 3 h
[6] = molecular target: T2, Toll-like receptor 4 (Mus musculus); test: Antagonist activity at mouse TLR4 in mouse BMDM cells assessed as inhibition of LPS-stimulated IL-6 production compound treated for 1 hr before LPS challenge by ELISA; type: cell-based
Method in brief: (§3)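 Bone marrow-derived murine macrophages in RPMI with 10% FBS were pretreated with compound (0–2 µM), and LPS was added 1 hour later. After overnight incubation, IL-6 and TNF-α in the medium were measured by ELISA. Cells not given LPS served as negative controls.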

[7] = molecular target: T2, Toll-like receptor 4 (Mus musculus); test: Agonist activity at mouse TLR4 expressed in HEK293 cells co-transfected with mouse MD-2/CD14 assessed as receptor signal after 2 to 4 hrs by dual luciferase reporter gene assay; type: cell-based; method in brief: as §1
[8] = molecular target: T2, Toll-like receptor 4 (Mus musculus); test: Antagonist activity at mouse TLR4 in mouse BMDM cells assessed as inhibition of LPS-stimulated TNFalpha production compound treated for 1 hr before LPS challenge by ELISA; type: cell-based; method in brief: as §3
Toll-like receptor 4 [9] = molecular target: T3, Toll-like receptor 4 (Mus musculus, UniProt Q9QUK6); test: (§4) Antagonist activity at mouse TLR4 expressed in HEK293 cells co-transfected with mouse MD-2/CD14 assessed as inhibition of LPS-stimulated receptor signal after 2 to 4 hrs by dual luciferase reporter gene assay; type: cell-based; method in brief: as §1
T3 sequence (Q9QUK6 whole entry): T2 sequence (whole entry)

[10] = molecular target: T2, Toll-like receptor 4 (Mus musculus); test: as §4; type: cell-based; method in brief: as §1
Toll-like receptor 4 [11] = molecular target: T1, Toll-like receptor 4; test: Inhibition of LPS-induced TLR4 activation (unknown origin) expressed in HEK293 Blue cells compound treated for 30 mins prior LPS treatment measured after 2 to 4 hrs by spectrophotometry; type: cell-based; method in brief: as §2
Toll-like receptor 4 [12] = molecular target: T1, Toll-like receptor 4; test: Agonist activity at TLR4 (unknown origin) expressed in HEK293 Blue cells measured after 2 to 4 hrs by spectrophotometry
[13] = molecular target: T2, Toll-like receptor 4 (Mus musculus); test: Antagonist activity at mouse TLR4 in mouse BMDM cells assessed as inhibition of LPS-stimulated TNFalpha production at 1 to 2 uM for 1 hr before LPS treatment by ELISA; type: cell-based; method in brief: as §3
[14] = molecular target: T2, Toll-like receptor 4 (Mus musculus); test: Antagonist activity at mouse TLR4 in mouse BMDM cells assessed as inhibition of LPS-stimulated IL-6 production at 1 to 2 uM for 1 hr before LPS treatment by ELISA; type: cell-based; method in brief: as §3
[15] = molecular target: T2, Toll-like receptor 4 (Mus musculus); test: Antagonist activity at mouse TLR4 in mouse BMDM cells assessed as inhibition of LPS-stimulated TNFalpha production at 0.1 to 0.5 uM for 1 hr before LPS treatment by ELISA; type: cell-based; method in brief: as §3
[16] = molecular target: T2, Toll-like receptor 4 (Mus musculus); test: Antagonist activity at mouse TLR4 in mouse BMDM cells assessed as inhibition of LPS-stimulated IL-6 production at 0.1 to 0.5 uM for 1 hr before LPS treatment by ELISA; type: cell-based; method in brief: as §3
Mus musculus = test: Immunosuppressive C57/B16 mouse assessed as inhibition of LPS-induced immune activation measured as TNFalpha secretion at 2 x 10^-7 mol, ip 1 hr prior LPS challenge by ELISA; type: functional, organism-based
Method in brief: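 C57/Bl6 mice were given compound i.p. at 2·10^-7 mol/mouse, then LPS i.p. (1·10^-9 mol/mouse) 1 hour later. Sera were collected three hours after LPS and serum TNF-α concentration was determined.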

Row | Compound | IC50 (Toll-like receptor 4 [1]) [nM] | inhibition (Toll-like receptor 4 [1]) | CMC [2] [µM] | Activity (Toll-like receptor 4 [4]) | Activity (Toll-like receptor 4 [5]) | Activity [7] | IC50 (Toll-like receptor 4 [9]) [nM] | inhibition [10] | IC50 (Toll-like receptor 4 [11]) [nM] | inhibition (Toll-like receptor 4 [11]) | Activity (Toll-like receptor 4 [12]) | Activity (Toll-like receptor 4 [1]) | Activity [10] | Activity (HEK293) | other results
1 | CCCCCC(=O)O[C@@H]1[C@H](OC(=O)CCCCC)[C@@H](O[C@H]2O[C@H](Cn3cc(CN(CCN)CCN)nn3)[C@@H](OC(=O)CCCCC)[C@H](OC(=O)CCCCC)[C@H]2OC(=O)CCCCC)O[C@H](Cn2cc(CN(CCN)CCN)nn2)[C@H]1OC(=O)CCCCC | 200 | Dose-dependent effect | 350 | inactive | inactive | inactive | 200 | Dose-dependent effect | 600 | Dose-dependent effect | inactive |  |  | Non-toxic | inhibition [13]: Dose-dependent effect; inhibition [14]: Dose-dependent effect; inhibition [15]: inactive; inhibition [16]: inactive; inhibition (Mus musculus): Active
2 | CCCCCCO[C@@H]1[C@@H](OCCCCCC)[C@@H](OC)O[C@H](CN)[C@H]1OCCCCCC |  |  |  | inactive |  | inactive |  |  |  | inactive |  | inactive | inactive |  | 
3 | CCCCCC(=O)O[C@@H]1[C@H](OC(=O)CCCCC)[C@@H](O[C@H]2O[C@H](CSCCN)[C@@H](OC(=O)CCCCC)[C@H](OC(=O)CCCCC)[C@H]2OC(=O)CCCCC)O[C@H](CSCCN)[C@H]1OC(=O)CCCCC | 1400 | Dose-dependent effect | 97.7 | inactive | inactive | inactive | 800 | Dose-dependent effect | 1300 | Dose-dependent effect | inactive |  |  | Non-toxic | Activity [3]: inactive; inhibition [6]: inactive; inhibition [8]: inactive
4 | CCCCCCO[C@H]1[C@@H](OC)O[C@H](CSCCN)[C@@H](O)[C@@H]1OCCCCCC |  |  |  | inactive |  | inactive |  |  |  | inactive |  | inactive | inactive |  | 
5 | CCCCCCCCCCCCCCO[C@@H]1[C@H](OCCCCCCCCCCCCCC)[C@@H](O[C@H]2O[C@H](CSCCN)[C@@H](OCCCCCCCCCCCCCC)[C@H](OCCCCCCCCCCCCCC)[C@H]2OCCCCCCCCCCCCCC)O[C@H](CSCCN)[C@H]1OCCCCCCCCCCCCCC |  |  |  | inactive |  | inactive |  |  |  | inactive |  | inactive | inactive |  | 

Further lines, with some results ahead:

Row | IC50 (Toll-like receptor 4 [1]) [nM] | inhibition (Toll-like receptor 4 [1]) | CMC [2] [µM] | Activity (Toll-like receptor 4 [4]) | Activity (Toll-like receptor 4 [5]) | Activity [7] | IC50 (Toll-like receptor 4 [9]) [nM] | inhibition [10] | IC50 (Toll-like receptor 4 [11]) [nM] | inhibition (Toll-like receptor 4 [11]) | Activity (Toll-like receptor 4 [12]) | Activity (Toll-like receptor 4 [1]) | Activity [10] | Compound | Activity (HEK293) | other results
6 | 3900 | Dose-dependent effect | 59.7 | inactive | inactive | inactive | 3300 | Dose-dependent effect | 3700 | Dose-dependent effect | inactive |  |  | CCCCCC(=O)O[C@@H]1[C@@H](OC(=O)CCCCC)[C@@H](OC)O[C@H](CSCCNC(=S)NCCN(CCN)CCN)[C@H]1OC(=O)CCCCC.Cl | Non-toxic | Activity [3]: inactive; inhibition [6]: inactive; inhibition [8]: inactive
7 |  |  |  | inactive |  | inactive |  |  |  | inactive |  | inactive | inactive | CCCCCCO[C@@H]1[C@H](OCCCCCC)[C@@H](O[C@H]2O[C@H](CSCCN)[C@@H](OCCCCCC)[C@H](OCCCCCC)[C@H]2OCCCCCC)O[C@H](CSCCN)[C@H]1OCCCCCC |  | 
8 |  |  |  | inactive |  | inactive |  |  |  | inactive |  | inactive | inactive | CCCCCCCCCCCCCCO[C@H]1[C@@H](OC)O[C@H](CSCCN)[C@@H](O)[C@@H]1OCCCCCCCCCCCCCC |  | 
9 | 600 | Dose-dependent effect | 10.9 | inactive | inactive | inactive | 600 | Dose-dependent effect | 5000 | Dose-dependent effect | inactive |  |  | CCCCCC(=O)O[C@@H]1[C@H](OC(=O)CCCCC)[C@@H](O[C@H]2O[C@H](Cn3cc(CNC(=S)NCCN)nn3)[C@@H](OC(=O)CCCCC)[C@H](OC(=O)CCCCC)[C@H]2OC(=O)CCCCC)O[C@H](Cn2cc(CNC(=S)NCCN)nn2)[C@H]1OC(=O)CCCCC | Non-toxic | 
10 |  |  |  | inactive |  | inactive |  |  |  | inactive |  | inactive | inactive | CCCCCC(=O)O[C@@H]1[C@@H](OC(=O)CCCCC)[C@@H](OC)O[C@H](Cn2cc(CN(CCNC(=S)NCCN)CCNC(=S)NCCN)nn2)[C@H]1OC(=O)CCCCC |  | 
